Data taken from paper PMC2034471 (Nucleic Acids Research, 2007).

Key:
35 bp mismatch GT = test: EMSA, 35 bp DNA with GT mismatch; assay type: binding; settings: read-out: Kd, 35 bp mismatch GT, without DTT, 50 mM Tris–HCl pH 8.0, 50 mM NaCl, 2 h at 22°C
Summary of the method: (§1)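 35-mer substrates (ss, GT mismatch, nick, gap, 3′-biotinylated duplex) made by annealing oligonucleotides in 10 mM Tris–HCl pH 8, 1 mM EDTA, 200 mM NaCl: 90°C 10 min, then slow cooling. Annealing checked on native gels. 5′-32P kinase labelling at 25°C. Incubation 2 h at 22°C in 50 mM Tris–HCl pH 8.0, 50 mM NaCl, with or without 1 mM DTT. Native 6% gels; phosphor-screen quantification for affinity.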

[1] = ref [23]; cited from earlier work
[2] = aggregation / stability of Rad9 fragments in solution; assay type: physicochemical; settings: after three days at 0.2 mM and 30°C; MES 50 mM, NaCl 50 mM, 2 mM TCEP, pH 6
35 bp Nick = test: EMSA, 35 bp DNA with nick; assay type: binding; settings: read-out: Kd, 35 bp Nick, without DTT, 50 mM Tris–HCl pH 8.0, 50 mM NaCl, 2 h at 22°C
Summary of the method: as §1

[3] = molecular target: 35 bp double-stranded DNA; test: EMSA, 35 bp ds DNA; assay type: binding; settings: read-out: Kd, 35 bp ds, without DTT, 50 mM Tris–HCl pH 8.0, 50 mM NaCl, 2 h at 22°C, DNA 26 nM
35 bp ss = test: EMSA, 35 nt single-stranded DNA; assay type: binding; settings: read-out: Kd, 35 bp ss, without DTT, 50 mM Tris–HCl pH 8.0, 50 mM NaCl, 2 h at 22°C
Summary of the method: as §1

[4] = molecular target: 211 bp double-stranded DNA; test: EMSA, 211 bp ds DNA; assay type: binding; settings: read-out: Kd, 211 bp ds, with 1 mM DTT, 50 mM Tris–HCl pH 8.0, 50 mM NaCl, 0.1% triton X-100, 2 h at 22°C, phosphor screen
Summary of the method: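 211 bp fragment PCR-amplified from a DraI/BamHI digest of pUC(357.4) and 5′-32P end-labelled with T4 kinase at 37°C. Binding ran 2 h at 22°C in Tris–HCl pH 8.0 buffer with EDTA, AEBSF, 1 mM DTT, 50 mM NaCl and 0.1% triton X-100. Gels were 6% native polyacrylamide in 0.5× TEG at 70 V. Dried gels went onto a phosphor screen, and radioactive signals were quantified for affinity.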

[5] = test system: 35 bp ds with a 3′ terminal biotin; test: EMSA, 35 bp ds DNA with one 3′ terminal biotin; assay type: binding
Summary of the method: as §1

35 bp Gap = test: EMSA, 35 bp DNA with gap; assay type: binding; settings: read-out: Kd, 35 bp Gap, without DTT, 50 mM Tris–HCl pH 8.0, 50 mM NaCl, 2 h at 22°C
Summary of the method: as §1

[6] = test system: 146 bp double-stranded DNA; test: EMSA, 146 bp ds DNA; assay type: binding; settings: DNA 26 nM, 2- to 128-fold molar excess of protein
Summary of the method: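 146 bp fragment made by PCR on a pUC(357.4) digest template and 5′-end labelled with 32P-ATP/T4 polynucleotide kinase at 37°C. Protein fragments incubated with labelled DNA for 2 h at 22°C in 50 mM Tris–HCl pH 8.0, 1 mM EDTA, 1 mM AEBSF, 1 mM DTT, 50 mM NaCl, 0.1% triton X-100. Resolved on pre-run 6% native polyacrylamide (29:1) in 0.5× TEG at 70 V. Complexes detected by autoradiography of dried gels at –80°C.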

B1: ScRad9[754–947]: fragment 754–947 of Saccharomyces cerevisiae Rad9, tandem tudor domain (protein)
chain: GKDSKEQSYVFPEGIRTADNSFLSKDDIIFGNAVWCQYTWNYKFYPGILLEVDTNQDGCWIYFETGRSLTKDEDIYYLDIRIGDAVTFDGNEYVVVGLECRSHDLNIIRCIRGYDTVHLKKKNASGLLGKRTLIKALSSISLDLSEWAKRAKIILEDNEKNKGDAYRYLRHPIRGRKSMTNVLSPKKHTDDEKD
For B1, the Kd (35 bp mismatch GT) is listed as 890 ± 70 nM, the heat transition midpoint [1] is listed as 52 °C and the “fraction of fragment aggregated” value [2] is listed as 50%. It also gave a Kd (35 bp Nick) of 620 ± 60 nM, a Kd [3] of 960 ± 80 nM and a Kd (35 bp ss) of 2500 ± 180 nM. For the same molecule, the Kd [4] was 500 ± 70 nM, the “effect of biotin on affinity for the oligonucleotide” value ([5]; 35 bp ds, biotinylated at one or two 3′-OH ends, no streptavidin) was “does not modify the affinity” and the Kd ([5]; read-out: Kd, 35 bp ds with a 3′ terminal biotin, EMSA, with 1 mM DTT, 50 mM Tris–HCl pH 8.0, 50 mM NaCl, 2 h at 22°C) was 830 ± 50 nM. The Kd (35 bp Gap) was 960 ± 130 nM and the “interaction with 146 bp ds DNA by gel retardation” value [6] was “forms complexes”.
